Hits are enriched below; roughly 2.6% of the tested compounds scored in any of these assays.
Exocytosis inh – blocks lytic granule exocytosis; TALL-104 LAMP-1 surface exposure, flow cytometry; cells stimulated with thapsigargin and PMA; inhibition, % at 10 µM; 360,000 compounds, 0.66% hits; AID 651702;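 active = inhibition above about 55%, limit read from the data; inconclusive = no clear call, values can overlap the other calls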
MC4R barr agon – human MC4R agonism via beta-arrestin; P32245; U2OS MC4R beta-arrestin complementation, luminescence; percent of melanotan II response, DMSO zero; activation, % at 8.9 µM; 360,000 compounds, 0.98% hits;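 active = activation above a per-plate cutoff, the mean activation of sample wells on that plate plus 3 SD, cut at about 8% in these data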
MC4R antagonist – blocks human MC4R cAMP signaling; inhibition, % at 6.5 µM; AID 540295; P32245; MC4R-expressing cells, MTII-stimulated cAMP, LANCE TR-FRET; 360,000 compounds, 0.48% hits;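 active = inhibition above its plate's cutoff, the mean of tested wells on that plate plus 3 SD, cut at about 29% in these data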
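System: U2OS cells stably expressing human melanocortin 4 receptor (MC4R). Reagent: Melanotan II challenge after compound preincubation. Doses: 6.5 µM. Times: 30-min compound, 1-h challenge, 1-h detection, room temperature. Measured by: TR-FRET with Eu-cAMP and labeled anti-cAMP, 671 nm. Replicates: singlicate.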
hiPSC survival – increases survival of single human iPS cells | hiPSC single-cell survival, ATPlite luminescence; 100% = ROCK inhibitor wells, 0% = DMSO | survival enhancement, % at 20 µM | 360,000 compounds, 0.044% hits | AID 602274; in the data active = survival enhancement above about 18%;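 also: cells exposed to compounds for 16 hours before the ATP read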
TbMetRS inhib – Trypanosoma brucei MetRS inhibition; purified T. brucei MetRS, ATP depletion, Kinase-Glo luminescence; inhibition, % at 11.9 µM; 360,000 compounds, 0.4% hits;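 active = inhibition above a per-plate cutoff of the control wells' mean inhibition plus 3 SD, cut at about 5.5% in these data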
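Assay system: T. brucei methionyl-tRNA synthetase, purified | Medium: HEPES buffer with MgCl2, KCl, DTT, spermine, BSA, pyrophosphatase | Compound: 11.9 µM single point | Incubation: 15 min enzyme-compound preincubation, 2 h reaction, 10 min detection, 25 °C | Measured by: Kinase-Glo luciferase luminescence reporting remaining unconsumed ATP | Measure: % inhibition normalized to control-well medians | Replication: Singlicate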
ABCB6 inh MLPCN – inhibitors of human ABC transporter ABCB6. Q9NP58. K562-ABCB6 porphyrin accumulation, flow cytometry, 1 h; active compounds read low. fluorescence ratio to DMSO, % at 10 µM. 360,000 compounds, 0.19% hits;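 active = fluorescence ratio to DMSO below 75%, the collection mean minus 3 SD; inconclusive = too few cells collected in the well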;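 also: signal is porphyrin accumulated inside mitochondria; lower ratio means ABCB6 inhibition with less porphyrin fluorescence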
Target sequence (Q9NP58 whole entry, looked up): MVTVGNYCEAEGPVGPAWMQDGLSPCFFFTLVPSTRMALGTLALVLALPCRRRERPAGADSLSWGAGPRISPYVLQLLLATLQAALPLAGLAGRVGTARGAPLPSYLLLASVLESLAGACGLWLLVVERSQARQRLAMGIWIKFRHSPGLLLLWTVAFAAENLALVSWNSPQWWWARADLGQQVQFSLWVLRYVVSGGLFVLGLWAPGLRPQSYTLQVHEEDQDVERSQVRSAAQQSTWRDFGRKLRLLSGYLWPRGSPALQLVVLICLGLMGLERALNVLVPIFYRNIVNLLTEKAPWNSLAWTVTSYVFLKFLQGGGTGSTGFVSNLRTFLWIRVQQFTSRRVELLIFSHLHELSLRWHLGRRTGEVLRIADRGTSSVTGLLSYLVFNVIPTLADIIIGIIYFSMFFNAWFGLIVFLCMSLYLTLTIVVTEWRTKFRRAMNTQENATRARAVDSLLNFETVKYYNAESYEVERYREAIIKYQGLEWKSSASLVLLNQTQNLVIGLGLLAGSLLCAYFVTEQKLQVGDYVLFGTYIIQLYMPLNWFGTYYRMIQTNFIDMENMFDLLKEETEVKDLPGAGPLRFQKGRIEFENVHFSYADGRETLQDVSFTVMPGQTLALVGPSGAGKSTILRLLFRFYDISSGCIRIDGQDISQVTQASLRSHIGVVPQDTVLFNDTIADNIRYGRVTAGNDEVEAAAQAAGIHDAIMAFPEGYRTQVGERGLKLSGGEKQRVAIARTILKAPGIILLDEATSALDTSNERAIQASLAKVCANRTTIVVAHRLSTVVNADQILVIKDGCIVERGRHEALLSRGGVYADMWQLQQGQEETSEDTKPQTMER
cAMP nonselect – nonselective cAMP signaling inhibitor, MC4R antagonist counter-screen; 1,600 compounds, 26% hits; shares compounds with MC4R antagonist; parental U2OS, forskolin cAMP, LANCE TR-FRET; inhibition, % at 6.5 µM; AID 602193;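 active = mean inhibition over triplicates above the low-control well mean plus 3 SD, set per campaign, cut at about 13% in these data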;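 also: signal is single emission at 671 nm which falls as cellular cAMP rises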
MC4R antag conf – human MC4R cAMP antagonism confirmation | shares compounds with MC4R antagonist | MC4R-expressing cells, MTII-stimulated cAMP, TR-FRET | inhibition, % at 6.5 µM | 1,600 compounds, 27% hits; in the data active = inhibition above about 29%
MC4R barr ag – human MC4R beta-arrestin agonism confirmation | 2,400 compounds, 31% hits | U2OS MC4R beta-arrestin recruitment, luminescence; scaled DMSO 0%, Melanotan II 100% | shares compounds with MC4R barr agon | activation, % at 8.9 µM | AID 602192;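 active = mean activation across replicates above the hit cutoff set in the earlier primary screen, cut at about 8% in these data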
MOR DOR agonist – activates mu-delta opioid heterodimer, MC4R agonist counter-screen; U2OS PathHunter beta-arrestin, beta-gal luminescence; percent of deltorphin B response, DMSO zero; activation, % at 9.2 µM; shares compounds with MC4R barr agon; 2,400 compounds, 5.8% hits;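 active = mean activation across replicates exceeds the hit threshold derived in the earlier primary screen, cut at about 18% in these data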
K562 vector FC – activity in empty-vector K562 counter-screen for ABCB6 inhibitors | K562 empty-vector cells, flow cytometry fluorescence, 1 h | shares compounds with ABCB6 inh MLPCN | percent response (fluorescence), % at 100 µM | 25 tested, under 10 active;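 active = compounds whose half-maximal effective concentration is below 100 µM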
TbMetRS confirm – Trypanosoma brucei MetRS inhibition confirmed; 1,400 compounds, 93% hits; T. brucei MetRS enzyme, luminescence (ATP depletion); shares compounds with TbMetRS inhib; inhibition, % at 11.9 µM; in the data active = inhibition above about 7%
Jurkat tox – kills Jurkat cells in T. brucei MetRS counterscreen; shares compounds with TbMetRS inhib; Jurkat cells viability, ATP luminescence; inhibition, % at 8.3 µM; 1,400 compounds, 12% hits; AID 624413; in the data active = inhibition above about 15%
TbMetRS FP orth – orthogonal test for Trypanosoma brucei MetRS inhibitors | inhibition, % at 11.9 µM | purified T. brucei MetRS, fluorescence polarization | 1,400 compounds, 44% hits | shares compounds with TbMetRS inhib | AID 651607; in the data active = inhibition above about 17%
Exocytosis CP01 – lytic granule exocytosis inhibition. shares compounds with Exocytosis inh. TALL-104 cells, LAMP-1 externalization, flow cytometry; stimulated with PMA plus thapsigargin. inhibition, % at 10 µM. 1,500 compounds, 11% hits. AID 651954; in the data active = inhibition above about 60%
Each line names hits and unclear results; the compound was inactive in the other large screens (follow-up assays come after a bar, where shown); ! = not active in a repeat.

CC1=NOC(=O)/C1=C/c1ccc(-c2ccc(Cl)cc2)o1	Exocytosis inh 78, MC4R antagonist 63 | cAMP nonselect inactive | MC4R antag conf 31 | Exocytosis CP01 101
O=C(Nc1nc2ccc(SC(F)F)cc2s1)c1ccc(NS(=O)(=O)c2ccc(F)c(F)c2)cc1	Exocytosis inh 76, MC4R barr agon 35, MC4R antagonist 37 | cAMP nonselect inactive | MC4R antag conf inactive | MC4R barr ag 34 | MOR DOR agonist inactive | Exocytosis CP01 104
CCc1nnc(NC(=O)c2nc(S(=O)(=O)Cc3cccc(C)c3)ncc2Cl)s1	Exocytosis inh inconclusive, MC4R antagonist 39 | cAMP nonselect 20 | MC4R antag conf 32 | K562 vector FC inactive
CCOC(=O)CC(=O)NC(C)(C)CCCCC(C)(C)NC(=O)CC(=O)OCC	MC4R antagonist 29, TbMetRS inhib 6.9 | cAMP nonselect inactive | MC4R antag conf inactive | TbMetRS confirm inactive | Jurkat tox inactive | TbMetRS FP orth inactive
NC(=NCCCCCCN=C(N)/N=C(\N)Nc1ccc(Cl)cc1)/N=C(\N)Nc1ccc(Cl)cc1	MC4R antagonist 80!, TbMetRS inhib 45! | cAMP nonselect inactive | MC4R antag conf 71 | TbMetRS confirm 53 | Jurkat tox 31 | TbMetRS FP orth 51
COc1ccc(OCc2nn3c(-c4ccco4)nnc3s2)cc1	none
O=C1c2ccccc2C(=O)N1c1nccs1	none
O=C(CC1N=C(Cc2ccccc2)NNC1=O)N/N=C/c1ccc([N+](=O)[O-])cc1 (stereo unspecified)	none
O=C(Nc1ccccc1)Nc1ccc2ccccc2c1	none
O=C(CCC(=O)N1CCN(Cc2ccccc2)CC1)Nc1nnc(C2CCCCC2)s1	none
O=C(c1ccc(Cl)cc1)C(CN1CCCC1)c1ccccc1 (stereo unspecified)	Exocytosis inh 59, MC4R antagonist 31 | cAMP nonselect inactive | MC4R antag conf inactive | Exocytosis CP01 inactive
COC(=O)CNC(c1ccccc1)c1cc(Br)ccc1NC(=O)CCN1CCOCC1 (stereo unspecified)	Exocytosis inh 78, MC4R antagonist 29 | cAMP nonselect inactive | MC4R antag conf inactive | Exocytosis CP01 inactive
CC(C)c1nnc(NC(=O)c2nc(S(=O)(=O)Cc3ccc(F)cc3)ncc2Cl)s1	MC4R antagonist 56 | cAMP nonselect 16 | MC4R antag conf 39 | K562 vector FC inactive
O=C(NN1CCCCC1)NN1CCCCC1	none (no result: MC4R barr agon, MC4R antagonist)
CCOC(=O)c1c(-c2ccc(C)o2)csc1NC(=O)COC(=O)c1cccs1	Exocytosis inh 97, MC4R antagonist 31 | cAMP nonselect inactive | MC4R antag conf inactive | Exocytosis CP01 inactive
Cc1cccc(CS(=O)(=O)c2ncc(Cl)c(C(=O)Nc3nnc(C(C)C)s3)n2)c1	MC4R antagonist 58 | cAMP nonselect 27 | MC4R antag conf 54 | K562 vector FC inactive
CC1(C(=O)Nc2cccc(Oc3ccccc3)c2)CCN1C1Cc2ccccc2C1 (stereo unspecified)	none
NS(=O)(=O)c1ccc(CNC(=O)Cn2nc(C(F)F)cc2C(F)F)cc1	none
CCOc1cccc(C(=O)N/N=C/c2coc3ccccc3c2=O)c1	none
CCc1nnc(NC(=O)c2nc(S(=O)(=O)Cc3ccccc3)ncc2Cl)s1	MC4R antagonist 30 | cAMP nonselect inactive | MC4R antag conf inactive | K562 vector FC inactive
CS(=O)(=O)c1ccc(C(=O)OCC(=O)Nc2cccnc2Cl)cc1[N+](=O)[O-]	none
COC(=O)c1sccc1NC(=S)Nc1ccc(F)cc1F	Exocytosis inh 60, MC4R antagonist 30 | cAMP nonselect inactive | MC4R antag conf inactive | Exocytosis CP01 inactive
COc1cccc(-c2cnc(C(O)c3c(C)cccc3C)[nH]2)c1 (stereo unspecified)	none
Clc1ncnc2c1oc1ccccc12	Exocytosis inh 72, MC4R antagonist 39 | cAMP nonselect inactive | MC4R antag conf inactive | Exocytosis CP01 inactive
O=C(Nc1cccc2ncccc12)c1cccc(Br)c1	none
O=C(Nc1cccc(-c2csc(Nc3cccc(C(F)(F)F)c3)n2)c1)c1ccccc1	Exocytosis inh 75, MC4R antagonist 42 | cAMP nonselect inactive | MC4R antag conf inactive | Exocytosis CP01 inactive
CCn1c2ccccc2c2cc(NC(=O)CSc3nnc(-c4cccc(C)c4)o3)ccc21	none
COc1cc(-c2[nH]nc3c2C(c2ccco2)C(C#N)=C(N)O3)cc(OC)c1OC (stereo unspecified)	none
COc1cc(N=c2ssnc2Cl)cc(OC)c1	none
Cc1ccc(CS(=O)(=O)c2ncc(Cl)c(C(=O)Nc3ccc(OC(F)F)cc3)n2)cc1	MC4R antagonist 40, ABCB6 inh MLPCN 62 | cAMP nonselect 23 | MC4R antag conf inactive | K562 vector FC inactive
O=C(c1ccco1)N(Cc1cccnc1)C(c1ccccc1)c1nc2ccccc2[nH]1 (stereo unspecified)	none (no result: MC4R barr agon, MC4R antagonist)

High-throughput results as filed in PubChem BioAssay.
